In ChEMBL document CHEMBL1135458, “Discovery and biological evaluation of a new family of potent modulators of multidrug resistance: reversal of multidrug resistance of mouse lymphoma cells by new natural jatrophane diterpenoids isolated from Euphorbia species” (2002):

Tests used:
Format in all cases: functional
Lymphoma cell line [1] = test: Ability to reverse the multidrug resistance (MDR) of mouse Lymphoma cells, fluorescence activity ratio at 2 ug/mL.
In short: (§1)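 Rhodamine 123 accumulation by flow cytometry. MDR1-transduced L5178 mouse lymphoma cells and parental L5178Y cells at 2 × 10^6/mL in serum-free McCoy's 5A. Compound from DMSO stock for 10 min at room temperature, then 5.2 µM rhodamine 123 for 20 min at 37 °C, with two washes. Activity ratio: treated/untreated fluorescence of MDR cells divided by treated/untreated fluorescence of parental cells.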

Lymphoma cell line [2] = test: Ability to reverse the multidrug resistance (MDR) of mouse Lymphoma cells, by shrinkage (FSC) at 20 ug/mL.
In short: (§2)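 L5178 mouse T-cell lymphoma cells carrying the MDR1 gene (via pHa MDR1/A retrovirus, kept under 60 ng/mL colchicine), with the L5178Y parent line. Cells grown in McCoy's 5A with 10% heat-inactivated horse serum. Cells at 2 × 10^6/mL in serum-free medium were given compound (1.0 mg/mL DMSO stock) for 10 min at room temperature. Rhodamine 123 (5.2 µM final) was then added for 20 min at 37 °C. Cells were washed twice, resuspended in PBS, and read by flow cytometry for FSC, SSC and FL-1.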

Lymphoma cell line [3] = test: Ability to reverse the multidrug resistance (MDR) of mouse Lymphoma cells, by Granulation (SSC) at 20 ug/mL.; in short: as §2
Lymphoma cell line [4] = test: Ability to reverse the multidrug resistance (MDR) of mouse Lymphoma cells, by Granulation (SSC) at 2 ug/mL.; in short: as §2
Lymphoma cell line [5] = test: Ability to reverse the multidrug resistance (MDR) of mouse Lymphoma cells, fluorescence activity ratio at 20 ug/mL.; in short: as §1
Lymphoma cell line [6] = test: Ability to reverse the multidrug resistance (MDR) of mouse Lymphoma cells, FL-1at 20 ug/mL; design: reference not given here; in short: as §2
Lymphoma cell line [7] = test: Ability to reverse the multidrug resistance (MDR) of mouse Lymphoma cells, FL-1at 2 ug/mL; design: reference not given here; in short: as §2
Lymphoma cell line [8] = test: Ability to reverse the multidrug resistance (MDR) of mouse Lymphoma cells, by shrinkage (FSC) at 2 ug/mL.; in short: as §2
Lymphoma cell line [9] = test: Ability to reverse the multidrug resistance (MDR) of mouse Lymphoma cells, FL-1at 4 ug/mL; in short: as §2
Lymphoma cell line [10] = test: Ability to reverse the multidrug resistance (MDR) of mouse Lymphoma cells, by shrinkage (FSC) at 4 ug/mL.; in short: as §2
Lymphoma cell line [11] = test: Ability to reverse the multidrug resistance (MDR) of mouse Lymphoma cells, fluorescence activity ratio at 4 ug/mL.; in short: as §1
Lymphoma cell line [12] = test: Ability to reverse the multidrug resistance (MDR) of mouse Lymphoma cells, by Granulation (SSC) at 4 ug/mL.; in short: as §2
Lymphoma cell line [13] = test: Ability to reverse the multidrug resistance (MDR) of mouse Lymphoma cells, by Granulation (SSC) at 5 ug/mL.; in short: as §2
Lymphoma cell line [14] = test: Ability to reverse the multidrug resistance (MDR) of mouse Lymphoma cells, fluorescence activity ratio at 5 ug/mL.; in short: as §1
Lymphoma cell line [15] = test: Ability to reverse the multidrug resistance (MDR) of mouse Lymphoma cells, by shrinkage (FSC) at 5 ug/mL.; in short: as §2
Lymphoma cell line [16] = test: Ability to reverse the multidrug resistance (MDR) of mouse Lymphoma cells, FL-1at 5 ug/mL; in short: as §2

Row | SMILES | Fluorescence activity ratio (Lymphoma cell line [1]) | FSC (Lymphoma cell line [2]) | SSC (Lymphoma cell line [3]) | SSC (Lymphoma cell line [4]) | Fluorescence activity ratio (Lymphoma cell line [5]) | FL-1 (Lymphoma cell line [6]) | FL-1 (Lymphoma cell line [7]) | FSC (Lymphoma cell line [8]) | FL-1 (Lymphoma cell line [9]) | FSC (Lymphoma cell line [10]) | Fluorescence activity ratio (Lymphoma cell line [11]) | SSC (Lymphoma cell line [12]) | SSC (Lymphoma cell line [13]) | Fluorescence activity ratio (Lymphoma cell line [14]) | FSC (Lymphoma cell line [15]) | FL-1 (Lymphoma cell line [16])
1 | CC(=O)O[C@@H]1[C@@H](OC(C)=O)C(C)(C)/C=C/[C@H](C)[C@H](OC(C)=O)[C@@]2(OC(C)=O)C[C@H](C)[C@H](OC(=O)c3ccccc3)/C2=C\[C@](C)(O)[C@@H]1OC(C)=O | 4.31 | 658.03 | 175.29 | 166.49 | 4.86 | 41.9 | 37.12 | 641.56 |  |  |  |  |  |  |  | 
2 | CC(=O)O[C@@H]1[C@@H](OC(C)=O)C(C)(C)/C=C/[C@H](C)C(=O)[C@@]2(OC(C)=O)C[C@@H](C)[C@H](OC(=O)c3ccccc3)/C2=C\[C@](C)(O)[C@@H]1OC(C)=O | 8.87 | 565.55 | 232.7 | 237.88 | 6.7 | 401.98 | 532.78 | 562.62 |  |  |  |  |  |  |  | 
3 | CC(=O)O[C@@H]1[C@@H](OC(C)=O)C(C)(C)/C=C/[C@H](C)[C@H](OC(C)=O)[C@@]2(OC(C)=O)C[C@@H](C)[C@H](OC(=O)c3ccccc3)[C@@H]2/C=C(\C)[C@@H]1O | 20.98 | 654.67 | 167.73 | 165.87 | 34.79 | 299.93 | 180.81 | 653.55 |  |  |  |  |  |  |  | 
4 | C=C1[C@H](OC(C)=O)[C@@H](O)[C@@H](OC(=O)c2cccnc2)C(C)(C)/C=C/[C@H](C)[C@H](OC(C)=O)[C@@]2(O)C[C@@](C)(OC(C)=O)[C@H](OC(=O)c3ccccc3)[C@@H]2[C@H]1OC(C)=O | 12.75 | 636.35 | 291.38 | 301.64 | 71.98 | 878.14 | 155.62 | 632.81 |  |  |  |  |  |  |  | 
5 | C=C1[C@H](OC(=O)C(C)C)[C@@H](OC(C)=O)[C@@H](OC(C)=O)C(C)(C)/C=C/[C@@H](C)C(=O)[C@@]2(OC(C)=O)C[C@@](C)(OC(C)=O)[C@H](OC(C)=O)[C@@H]2[C@H]1OC(C)=O | 5.52 | 620.4 | 254.87 | 246.26 | 14.75 | 444.35 | 166.44 | 589.78 |  |  |  |  |  |  |  | 
6 | C=C1[C@H](OC(C)=O)[C@@H](OC(C)=O)[C@@H](OC(C)=O)C(C)(C)/C=C/[C@H](C)[C@H](OC(C)=O)[C@@]2(O)C[C@@](C)(OC(C)=O)[C@H](OC(=O)c3ccccc3)[C@@H]2[C@H]1OC(C)=O | 16.77 | 587.54 | 239.54 | 239.85 | 29.48 | 888.3 | 505.23 | 577.39 |  |  |  |  |  |  |  | 
7 | C=C1[C@H](OC(=O)C(C)C)[C@H](OC(=O)C(C)C)[C@@H](OC(C)=O)C(C)(C)[C@@H]2O[C@H]2[C@@H](C)C(=O)[C@@]2(OC(C)=O)C[C@@](C)(OC(C)=O)[C@H](OC(C)=O)[C@@H]2[C@H]1OC(C)=O | 3.71 | 667.76 | 176.12 | 165.11 | 3.96 | 34.14 | 31.98 | 659.4 |  |  |  |  |  |  |  | 
8 | CC(=O)O[C@@H]1[C@@H](OC(C)=O)C(C)(C)/C=C/[C@H](C)C(=O)[C@@]2(OC(C)=O)C[C@@H](C)[C@H](OC(=O)c3ccccc3)/C2=C\[C@](C)(OC(C)=O)[C@@H]1OC(C)=O | 10.57 | 563.73 | 228.49 | 238.57 | 16.08 | 965.2 | 634.88 | 561.94 |  |  |  |  |  |  |  | 
9 | C=C1[C@H](OC(C)=O)C[C@@H](OC(=O)c2cccnc2)C(C)(C)/C=C/[C@@H](C)C(=O)[C@@]2(OC(C)=O)C[C@H](C)[C@H](OC(C)=O)[C@@H]2[C@H]1OC(C)=O | 34.74 | 640.31 | 297.54 | 300.61 | 74.27 | 906.08 | 423.87 | 634.95 |  |  |  |  |  |  |  | 
10 | CC(=O)O[C@@H]1[C@@H](OC(C)=O)C(C)(C)/C=C/[C@H](C)C(=O)C2(OC(C)=O)C[C@@](C)(O)[C@H](OC(=O)c3ccccc3)/C2=C\[C@](C)(OC(C)=O)[C@@H]1OC(C)=O (stereo partly drawn) | 8.75 | 555.8 | 231.39 | 235.31 | 12.73 | 764.3 | 525.32 | 558.57 |  |  |  |  |  |  |  | 
11 | C=C1[C@H](OC(=O)C(C)C)[C@@H](O)[C@@H](OC(C)=O)C(C)(C)/C=C/[C@H](C)[C@H](OC(C)=O)[C@@]2(O)C[C@@](C)(OC(C)=O)[C@H](OC(=O)c3ccccc3)[C@@H]2[C@H]1OC(C)=O | 6.3 |  |  | 333.78 |  |  | 90.12 | 625.31 | 32.37 | 638.02 | 2.26 | 335.77 |  |  |  | 
12 | C=C1[C@H](OC(C)=O)CC(=O)C(C)(C)/C=C/[C@@H](C)C(=O)[C@@]2(OC(C)=O)C[C@@](C)(OC(C)=O)[C@H](OC(C)=O)[C@@H]2[C@H]1OC(C)=O [ESULATIN B] | 2.58 | 631.19 | 307.84 | 313.58 | 7.83 | 95.54 | 31.47 | 642.45 |  |  |  |  |  |  |  | 
13 | C=C1[C@H](OC(C)=O)C[C@@H](OC(C)=O)C(C)(C)/C=C/[C@@H](C)C(=O)[C@@]2(OC(C)=O)C[C@@](C)(OC(C)=O)[C@H](OC(C)=O)[C@@H]2[C@H]1OC(C)=O [ESULATIN D] | 2.47 |  |  | 336.52 |  |  | 35.43 | 626.3 | 57.73 | 638.32 | 4.03 | 339.15 |  |  |  | 
14 | COc1ccc(CCN(C)CCCC(C#N)(c2ccc(OC)c(OC)c2)C(C)C)cc1OC (stereo not drawn) [VERAPAMIL] |  |  |  |  |  |  |  |  |  |  |  |  | 177.48 | 8.27 | 569.63 | 170.3
